Sampled rows, rich in hits. Any-hit rate of the full collection: about 2.9%.
ATG4B inhibitor – inhibitors of human ATG4B cysteine protease; Q9Y4P1; ATG4B cleavage of LC3-PLA2, NBD-HPC fluorescence, 1 h; inhibition, % at 8.33 µM; 0.51% of 340,000 active; in the data active means inhibition above about 40%
MEKK2 mut-MEK5 – signal of MEK5 binding to mutant human MEKK2 PB1 domain | bead flow cytometry, Alexa488-MEK5 binding to MEKK2 mutant | percent response, % at 10 µM | 0.35% of 290,000 active; in the data active means percent response above about 24%, passing the limit was not always enough
Dynein cargo inh – dynein cargo transport inhibition. 3617.4 mouse cells, GR-EGFP nuclear translocation imaging; test concentration mostly 20 µM; stimulated with dexamethasone, 1 µM; stronger effect = lower value. z-score, hits read low. 0.47% of 220,000 active. AID 1381;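 active means plate z-score of nuclear minus cytoplasmic receptor signal below a set negative limit, without overly bright fluorescence or cell loss, cut at about -3.5 in these data, passing the limit was not always enough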;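 further: z-score of nuclear minus cytoplasmic ring GR-EGFP intensity difference per well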
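Also added: dexamethasone, 1.0 µM final. Medium: tet-free, stripped-serum medium. Detection: fixed, Hoechst-stained cells imaged at 10x for EGFP. Read-out: nuclear-to-cytoplasmic GR-EGFP distribution per well. Times: induction 48 h, compound 1 h, agonist 30 min.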
MEKK3 PB1 HTS – MEKK3-MEK5 PB1 interaction, increase or decrease. bead-based flow cytometry, Alexa488-MEK5 binding to MEKK3; actives lie on both sides; 0 = blocked by unlabeled MEK5, 100 = vehicle. binding response (% of control), % at 10 µM. 1.4% of 290,000 active;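 active means binding response more than 3 SD above or below the average of its plate-row segment, actives on both sides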;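 further: Alexa488 bead fluorescence after subtracting the streptavidin-only scavenger bead signal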
MEKK2wt PB1 HTS – raises or lowers MEK5 binding to wildtype human MEKK2 PB1 domain; bead flow cytometry, Alexa488-MEK5 binding to MEKK2 WT; actives lie on both sides; AID 1531; binding response (% of control), % at 10 µM; Q9Y2U5; 1.1% of 290,000 active; in the data active means binding response below about 67% or above about 130%
B2AR ag – activates human beta-2 adrenergic receptor causing internalization; P07550; Am2.2-beta2AR cells, FAP receptor internalization, flow cytometry; response, % (test concentration not listed); 0.43% of 340,000 active; AID 504454;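 active means response above a set limit, near 3 SD of response in nonfluorescent compounds, cut at about 42% in these data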
Target sequence (P07550 whole entry, looked up): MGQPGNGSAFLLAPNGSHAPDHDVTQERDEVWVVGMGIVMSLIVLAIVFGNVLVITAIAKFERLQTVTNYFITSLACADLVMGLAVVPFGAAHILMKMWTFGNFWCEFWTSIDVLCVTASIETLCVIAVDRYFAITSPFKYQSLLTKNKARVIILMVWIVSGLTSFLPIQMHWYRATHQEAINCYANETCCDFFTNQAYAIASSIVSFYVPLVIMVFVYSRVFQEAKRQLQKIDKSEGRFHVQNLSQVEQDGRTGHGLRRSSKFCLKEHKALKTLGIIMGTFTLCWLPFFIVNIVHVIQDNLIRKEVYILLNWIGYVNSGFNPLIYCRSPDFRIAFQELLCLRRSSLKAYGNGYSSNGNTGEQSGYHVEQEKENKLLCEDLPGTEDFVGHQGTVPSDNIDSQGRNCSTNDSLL
Active calls of the source: *; x = not tested or not shown; ! = not confirmed by another sample; [ ] = dose if it differs, or a comment.

SMILES | ATG4B inhibitor | MEKK2 mut-MEK5 | Dynein cargo inh | MEKK3 PB1 HTS | MEKK2wt PB1 HTS | B2AR ag
CC(C)c1ccc2c(c1)CCC1C(C)(CN)CCCC21C (stereo unspecified) | 9 | 25* | -1.1 | 36*[inhibitor] | 155* | 43*
CCN1C(=O)c2cccc3c(S(=O)(=O)Nc4ccccn4)ccc1c23 | -8 | 4 | -0.83 | 112 | 104 | -8
CCCCNC(=S)Nc1ccc(Cl)cc1 | -8 | -1 | 1.3 | 105 | 97 | -1
COc1ccc(C(=O)NNC(=O)OC(C)(C)C)cc1 | -4 | -23 | 0.26 | 86 | 92 | -8
CN(C(=O)COn1nnc2ccc(Cl)cc21)C1CCS(=O)(=O)C1 (stereo unspecified) | 6 | x | x | x | x | -4
Cc1cccc2c1c1ccc3c(c1n2C)C(=O)C=CC3=O | 0 | 3 | -1.7 | 100 | 102 | 89*
Cc1ccccc1Cc1c(C)nc2nc(SCC(=O)NCCCN3CCCC3)nn2c1C | 5 | 19 | x | 105 | 136* | -9
Cn1cc(CN2CCC(Oc3ccc(C(=O)N4CCCCC4)cc3)CC2)cn1 | -2 | 0 | x | 100 | 101 | -2
CCCCCC(=O)N/N=C/c1ccc([N+](=O)[O-])o1 | 10 | 6 | 3.1e-05 | 106 | 97 | 9
Cc1ccc(-n2nc3c(c2NC(=O)c2c(-c4ccccc4Cl)noc2C)CSC3)cc1 | 43* | -5 | -0.47 | 93 | 93 | x
CCOC(=O)CSc1nc2sc(C)c(C)c2c(=O)n1C | -2 | -8 | -0.36 | 100 | 95 | 3
Cc1cccc(N2CCN(S(=O)(=O)c3ccc(Cl)nc3)CC2C)c1 (stereo unspecified) | -9 | x | x | x | x | -4
Cc1c(C(=O)N/N=C/c2cccnc2)sc(=S)n1C | 6 | -1 | -0.03 | 88 | 99 | 42*
Nc1ccc(-c2c3ccc(=O)cc-3oc3cc(O)ccc23)cc1C(=O)O | -124 | 27* | x | 106 | 132 | -159
COc1ccc(S(=O)(=O)N(C)C)cc1NC(=O)CSc1nnc(-c2cccnc2)o1 | -6 | 0 | -0.22 | 102 | 100 | -11
O=C(OCC(=O)N1CCN(C(=O)c2ccco2)CC1)c1ccc(Cl)cc1 | -6 | x | x | x | x | -1
O=C1Nc2cc(C(=O)NCCCN3CCCC3)ccc2S/C1=C\c1ccccc1 | 13 | 18 | x | 105 | 153* | 3
S=C(NCCc1ccccn1)Nc1ccc(Cl)c(Cl)c1 | 4 | 4 | 0.46 | 106 | 102 | 53*
CC(C)CCOP(=O)(c1ccccc1)c1ccccc1 | -4 | -1 | 0.33 | 112 | 104 | 3
Cc1cccc(OCC(=O)N2CCc3ccccc3C2)c1 | -5 | 0 | x | 93 | 98 | -2
CCOC(=O)N1CCC(N(CCN(C)C)C(=S)Nc2cc(C)cc(C)c2)CC1 | 4 | 0 | 0.58 | 114 | 100 | 8
O=C(O)CCCNc1cc(N2CCN(C(=O)c3ccco3)CC2)c2noc3c2c1C(=O)c1ccccc1-3 | 18 | -11 | x | 67*[inhibitor] | 60*[inhibitor] | 9
COc1ccc(NC(=O)c2cc(-c3ccccc3O)n[nH]2)cc1Cl | 5 | 3 | x | 104 | 103 | -7
CC1=CC(C)(C)n2c(O)c(N=NC(N)=S)c3cccc1c32 | -5 | 0 | -0.31 | 146* | 108 | -28
Nc1nc(N)c2cc(Sc3ccc4ccccc4c3)ccc2n1 | 16 | 26 | -0.35 | 99 | 157* | 30
SMILES | ATG4B inhibitor | MEKK2 mut-MEK5 | Dynein cargo inh | MEKK3 PB1 HTS | MEKK2wt PB1 HTS | B2AR ag
Cc1nn2c(Nc3ccccc3)c3c(nc2c1-c1ccccc1)CCC3 | 24 | 2 | -0.13 | 176* | 113 | -16
COc1ccc(C(=O)Nc2ccc(C(=O)Nc3cccnc3)cc2)cc1 | 0 | 4 | x | 100 | 100 | 54*
COc1ccc(/C=C(/NC(=O)c2ccco2)C(=O)N2CCOCC2)cc1 | -4 | 0 | x | 94 | 95 | 49*
Cc1ccccc1OCC(=O)NCCCNC(=O)c1ccncc1 | -4 | -5 | x | 101 | 94 | 8
CCOC(=O)c1nc2ccccc2c(C)c1C | 27 | 7 | 0.53 | 99 | 103 | 3
CN(C)CCCn1c2c3ccccc3ccc2c2oc(=O)c3ccccc3c21 | 25 | x | x | x | x | 43*
Cc1c2oc3c(C)ccc(C(=O)N[C@@H]4C(=O)N[C@H](C(C)C)C(=O)N5CCC[C@H]5C(=O)N(C)CC(=O)N(C)[C@@H](C(C)C)C(=O)O[C@@H]4C)c3nc-2c(C(=O)N[C@@H]2C(=O)N[C@H](C(C)C)C(=O)N3CCC[C@H]3C(=O)N(C)CC(=O)N(C)[C@@H](C(C)C)C(=O)O[C@@H]2C)c(N)c1=O | x | x | x | 99 | 91 | x
CCN1CCN(S(=O)(=O)c2ccc(Cl)c(C(=O)NCc3ccco3)c2)CC1 | 7 | x | x | x | x | 1
CCC(=O)c1ccc(OCC(O)CNCCc2ccc(Cl)cc2)cc1 (stereo unspecified) | 1 | 7 | x | 102 | 120 | 2
O=C(/C=C/c1ccc(F)cc1)Nc1nc2ccccc2[nH]1 | x | 1 | -0.13 | 208* | 112 | x
Cc1ccc(CN2CC34C=CC(O3)C(C(=O)NCc3ccc5c(c3)OCO5)C4C2=O)cc1 (stereo unspecified) | -8 | 8 | 0.78 | 128* | 125 | -2
CCOc1ccc2nc(SCC(=O)NC(=O)NCc3ccco3)sc2c1 | -5 | 3 | 0.8 | 103 | 101 | 8
COc1ccccc1-n1cc([C@@H]2C[C@H]3CN(c4ccccc4)C(=O)[C@]34CCCN24)cn1 | 2 | 138* | -0.52 | 104 | 71 | -22
Fc1ccccc1CNc1nc(-c2cccnc2)nc2ccccc12 | -5 | 31* | x | 104 | 21*[inhibitor] | -5
O=C1CCc2cc(S(=O)(=O)Nc3ccccc3F)ccc2N1 | 0 | x | x | x | x | -2
CC1O[C@@H](OC2C(O)C(O)C(CO)O[C@H]2OC2C[C@]3(C)C(CC(O)C4[C@@H]([C@]5(C)CC[C@@H](C(C)(C)O)O5)CC[C@]43C)[C@@]3(C)CCC(O)C(C)(C)C23)C(O)C(O)C1O (stereo partly specified) | 1 | x | x | x | x | 1
O=[N+]([O-])c1c(Nc2ccccc2O)cc(Cl)c2nonc12 | -4 | -4 | x | 91 | 92 | 105*
CCCn1cc(SCC(=O)NC2CCCC2)c2ccccc21 | 6 | 3 | x | 101 | 103 | -3
Cc1cc(CN2CCC(n3nccc3NC(=O)c3ccccc3C)CC2)n[nH]1 | 26 | 7 | x | 103 | 106 | -5
COc1cc2nc(CN3CCN(S(=O)(=O)c4cc(C)ccc4C)CC3)[nH]c(=O)c2cc1OC | -10 | x | x | x | x | 9
O=C(NCNC(=O)c1ccccc1)c1ccccc1 | 0 | -2 | 0.017 | 99 | 99 | 63*
COC(C[C@@H](O)C[C@H](O)[C@@H](C)OCc1ccccc1)OC | 1 | 2 | 0.44 | 97 | 100 | -6

From PubChem
